Assay results reported in ChEMBL document CHEMBL1914346, “Discovery and synthesis of novel substituted benzocoumarins as orally active lipid modulating agents” (Bioorg Med Chem Lett, 2011).

How the values were obtained:
[1] = Antioxidant activity assessed as trolox equivalent by TEAC assay; assay type: functional
Syrian golden hamster [2] = experiment: Antidyslipidemic activity in high fat diet-fed dyslipidemic syrian golden hamster model assessed as increase in serum HDL level at 10 mg/kg, po administered once daily for 7 days relative to vehicle treated control; assay type: functional, Mesocricetus auratus
Procedure, shortened: (§1)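 Male Golden Syrian hamsters, 12 weeks old, 110 ± 10 g, eight per group, fed high-fat diet plus fructose daily on days 1–10. Oral dosing once daily on days 4–10 in 0.1% gum acacia; HFD-fed vehicle animals served as controls. After the last dose, retro-orbital blood was taken into EDTA and plasma lipids were measured enzymatically on an autoanalyzer. Results are % change versus HFD controls; t-test/ANOVA, p<0.05.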

Syrian golden hamster [3] = experiment: Antidyslipidemic activity in high fat diet-fed dyslipidemic syrian golden hamster model assessed as decrease in serum LDL level at 10 mg/kg, po administered once daily for 7 days relative to vehicle treated control; assay type: functional, Mesocricetus auratus; parameters: scale not given: the % may be the effect or the level left; procedure, shortened: as §1
Syrian golden hamster [4] = experiment: Antidyslipidemic activity in high fat diet-fed dyslipidemic syrian golden hamster model assessed as decrease in serum total cholesterol level at 10 mg/kg, po administered once daily for 7 days relative to vehicle treated control; assay type: functional, Mesocricetus auratus; parameters: scale not given: the % may be the effect or the level left; procedure, shortened: as §1
Syrian golden hamster [5] = experiment: Antidyslipidemic activity in high fat diet-fed dyslipidemic syrian golden hamster model assessed as increase in serum ratio of serum HDL/total cholesterol level at 10 mg/kg, po administered once daily for 7 days relative to vehicle treated control; assay type: functional, Mesocricetus auratus; procedure, shortened: as §1
Syrian golden hamster [6] = experiment: Toxicity in syrian golden hamster; assay type: organism-based, Mesocricetus auratus; details: in vivo
Procedure, shortened: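 HFD-fed male Golden Syrian hamsters, eight per group, dosed orally at 10 mg/kg once daily for 7 days in 0.1% gum acacia. Body weight was recorded daily and food intake was monitored, then compared with HFD vehicle controls.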

Syrian golden hamster [7] = experiment: Antidyslipidemic activity in high fat diet-fed dyslipidemic syrian golden hamster model assessed as decrease in serum triglyceride level at 10 mg/kg, po administered once daily for 7 days relative to vehicle treated control; assay type: functional, Mesocricetus auratus; parameters: scale not given: the % may be the effect or the level left; procedure, shortened: as §1
Syrian golden hamster [8] = experiment: Antidyslipidemic activity in high fat diet-fed dyslipidemic syrian golden hamster model assessed as increase in serum LDL level at 10 mg/kg, po administered once daily for 7 days relative to vehicle treated control; assay type: functional, Mesocricetus auratus; procedure, shortened: as §1
[9] = molecular target: T1, 3-hydroxy-3-methylglutaryl-coenzyme A reductase (Homo sapiens) (UniProt P04035); experiment: Inhibition of HMG-CoA reductase using HMG-CoA as substrate at 100 uM
T1 sequence (whole entry): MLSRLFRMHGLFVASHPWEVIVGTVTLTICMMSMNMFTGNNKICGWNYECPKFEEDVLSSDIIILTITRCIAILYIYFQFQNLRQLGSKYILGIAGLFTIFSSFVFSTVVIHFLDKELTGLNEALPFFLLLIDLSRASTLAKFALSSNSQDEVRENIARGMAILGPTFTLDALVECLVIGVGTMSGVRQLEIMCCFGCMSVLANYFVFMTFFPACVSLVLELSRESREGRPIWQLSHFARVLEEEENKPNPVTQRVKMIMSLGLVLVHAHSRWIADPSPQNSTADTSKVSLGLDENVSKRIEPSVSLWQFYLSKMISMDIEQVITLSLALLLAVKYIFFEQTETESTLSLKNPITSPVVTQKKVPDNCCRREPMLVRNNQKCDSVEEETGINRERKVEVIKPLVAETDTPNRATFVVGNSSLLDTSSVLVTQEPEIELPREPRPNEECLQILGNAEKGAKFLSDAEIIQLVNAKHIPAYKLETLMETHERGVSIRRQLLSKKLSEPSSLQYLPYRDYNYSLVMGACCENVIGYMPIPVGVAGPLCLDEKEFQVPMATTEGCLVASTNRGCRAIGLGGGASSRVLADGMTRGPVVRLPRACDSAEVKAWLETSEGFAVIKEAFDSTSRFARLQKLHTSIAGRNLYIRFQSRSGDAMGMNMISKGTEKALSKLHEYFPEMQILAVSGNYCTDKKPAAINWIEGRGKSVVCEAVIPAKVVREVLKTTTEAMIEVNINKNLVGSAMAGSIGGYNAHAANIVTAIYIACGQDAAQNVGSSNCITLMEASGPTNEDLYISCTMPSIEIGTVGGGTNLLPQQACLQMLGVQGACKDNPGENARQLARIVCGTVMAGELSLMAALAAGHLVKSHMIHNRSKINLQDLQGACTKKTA
Procedure, shortened: (§2)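 HMG-CoA reductase kit assay using supplied HMGR enzyme, HMG-CoA substrate, NADPH and assay buffer. Test concentrations were 5, 10, 25, 50 and 100 µM, with % inhibition recorded at each.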

Syrian golden hamster [10] = experiment: Antidyslipidemic activity in high fat diet-fed dyslipidemic syrian golden hamster model assessed as decrease in serum triglyceride level at 25 mg/kg, po administered once daily for 7 days relative to vehicle treated control; assay type: functional, Mesocricetus auratus; parameters: scale not given: the % may be the effect or the level left; procedure, shortened: as §1
[11] = molecular target: T1, 3-hydroxy-3-methylglutaryl-coenzyme A reductase (Homo sapiens); experiment: Inhibition of HMG-CoA reductase using HMG-CoA as substrate at 25 uM; procedure, shortened: as §2
Syrian golden hamster [12] = experiment: Antidyslipidemic activity in high fat diet-fed dyslipidemic syrian golden hamster model assessed as increase in serum ratio of HDL/total cholesterol level at 25 mg/kg, po administered once daily for 7 days relative to vehicle treated control; assay type: functional, Mesocricetus auratus; procedure, shortened: as §1
[13] = molecular target: T1, 3-hydroxy-3-methylglutaryl-coenzyme A reductase (Homo sapiens); experiment: Inhibition of HMG-CoA reductase using HMG-CoA as substrate at 5 uM; procedure, shortened: as §2
[14] = molecular target: T1, 3-hydroxy-3-methylglutaryl-coenzyme A reductase (Homo sapiens); experiment: Inhibition of HMG-CoA reductase using HMG-CoA as substrate at 10 uM; procedure, shortened: as §2
[15] = molecular target: T1, 3-hydroxy-3-methylglutaryl-coenzyme A reductase (Homo sapiens); experiment: Inhibition of HMG-CoA reductase using HMG-CoA as substrate at 50 uM; procedure, shortened: as §2
Syrian golden hamster [16] = experiment: Antidyslipidemic activity in high fat diet-fed dyslipidemic syrian golden hamster model assessed as decrease in serum total cholesterol level at 25 mg/kg, po administered once daily for 7 days relative to vehicle treated control; assay type: functional, Mesocricetus auratus; parameters: scale not given: the % may be the effect or the level left; procedure, shortened: as §1
Syrian golden hamster [17] = experiment: Antidyslipidemic activity in high fat diet-fed dyslipidemic syrian golden hamster model assessed as decrease in serum LDL level at 25 mg/kg, po administered once daily for 7 days relative to vehicle treated control; assay type: functional, Mesocricetus auratus; parameters: scale not given: the % may be the effect or the level left; procedure, shortened: as §1
Syrian golden hamster [18] = experiment: Antidyslipidemic activity in high fat diet-fed dyslipidemic syrian golden hamster model assessed as increase in serum HDL level at 25 mg/kg, po administered once daily for 7 days relative to vehicle treated control; assay type: functional, Mesocricetus auratus; procedure, shortened: as §1

Structure (SMILES) | Activity [1] [mM] | Activity (Syrian golden hamster [2]) [%] | Activity (Syrian golden hamster [3]) [%] | Activity (Syrian golden hamster [4]) [%] | Activity (Syrian golden hamster [5]) [%] | Activity (Syrian golden hamster [6]) | Activity (Syrian golden hamster [7]) [%] | Activity (Syrian golden hamster [8]) [%] | inhibition [9] [%] | Activity (Syrian golden hamster [10]) [%] | inhibition [11] [%] | Activity (Syrian golden hamster [12]) [%] | inhibition [13] [%] | inhibition [14] [%] | inhibition [15] [%] | Activity (Syrian golden hamster [16]) [%] | Activity (Syrian golden hamster [17]) [%] | Activity (Syrian golden hamster [18]) [%]
Cc1cc(=O)oc2c3c(ccc12)C(=O)/C(=C/NCC(C)(C)CO)C=C3C=O | 1.9 | 1 | 36 | 36 | 61 | Non-toxic | 49 | – | – | – | – | – | – | – | – | – | – | –
Cc1cc(=O)oc2c3c(ccc12)C(=O)/C(=C/Nc1ccccc1O)C=C3C=O | 0.36 | 15 | – | 3 | 19 | Non-toxic | 42 | 12 | – | – | – | – | – | – | – | – | – | –
O=C1O[C@H]([C@@H](O)CO)C(O)=C1O | 3.13 | – | – | – | – | – | – | – | – | – | – | – | – | – | – | – | – | –
Cc1cc(=O)oc2c3c(ccc12)C(=O)/C(=C/NCCCl)C=C3C=O | 0.38 | 19 | 14 | 17 | 9 | Non-toxic | 47 | – | – | – | – | – | – | – | – | – | – | –
CC[C@H](C)C(=O)O[C@H]1C[C@@H](C)C=C2C=C[C@H](C)[C@H](CC[C@@H]3C[C@@H](O)CC(=O)O3)[C@H]21 [LOVASTATIN] | – | – | – | – | – | – | – | – | 84.4 | 29 | 69.1 | 12 | 27.5 | 46.7 | 77.3 | 9 | 11 | 3
Cc1cc(=O)oc2c3c(ccc12)C(=O)/C(=C/NC1CCCCC1)C=C3C=O | 0.3 | 1 | 10 | 14 | 17 | Non-toxic | 62 | – | – | – | – | – | – | – | – | – | – | –
